{"data": "Results collected from several papers", "target": "Serine/threonine-protein kinase MRCK alpha (CDC42BPA, Homo sapiens, UniProt Q5VT25)", "note": "Protocols differ between the studies behind these lines."}
{"Compound": "N#Cc1ccc(Nc2ccc3[nH]c(=O)[nH]c3c2)c(Cl)c1", "assay": "cell-free assay, competition with immobilised ligand", "setting": "1 µM", "endpoint": "remaining binding", "value": "100%"}
{"Compound": "Cc1ccc(C(=O)Nc2ccc(CN3CCN(C)CC3)c(C(F)(F)F)c2)cc1C#Cc1cnc2cccnn12", "assay": "enzyme activity, inhibitor", "setting": "23.5 nM", "endpoint": "remaining activity", "value": "99%"}
{"Compound": "O=C(Nc1cnn(-c2csc(C(=O)NC3COC3)c2)c1)Nc1ccccc1Cl", "assay": "enzyme activity, inhibitor", "setting": "5 µM", "endpoint": "remaining activity", "value": "99.3%"}
{"Compound": "Cc1ccc(Nc2nccc(N(C)c3ccc4c(C)n(C)nc4c3)n2)cc1S(N)(=O)=O", "assay": "enzyme activity, inhibitor", "setting": "0.3 µM", "endpoint": "inhibition", "value": "9%"}
{"Compound": "O=C(NS(=O)(=O)c1ccc(NCC2CCOCC2)c([N+](=O)[O-])c1)c1ccc(N2CCN(Cc3ccc(C(F)(F)F)cc3-c3ccc(Cl)cc3)CC2)cc1Oc1cnc2[nH]ccc2c1", "assay": "cell-free assay, competition with immobilised ligand", "setting": "1 µM", "endpoint": "remaining binding", "value": "96%"}
{"Compound": "COc1cc(Cl)c(C(=O)N[C@@H](CN[C@H]2CC[C@@H](N)CC2)Cc2ccc(C#N)cc2)cc1-c1ccc(CN[C@H](C)c2ccc(C)cc2)o1", "assay": "enzyme activity, inhibitor", "setting": "1 µM", "endpoint": "remaining activity", "value": "99%"}
{"Compound": "Cc1cc(NC(=O)c2cccc3cc(-c4cccc5[nH]nc(N)c45)ccc23)ccc1F", "assay": "enzyme activity, inhibitor", "setting": "0.1 µM", "endpoint": "activity vs control", "value": "92%"}
{"Compound": "CCN(CC)CCNC(=O)c1c(C)[nH]c(/C=C2\\C(=O)Nc3ccc(F)cc32)c1C", "assay": "enzyme activity, inhibitor", "setting": "0.3 µM", "endpoint": "inhibition", "value": "8%"}
{"Compound": "CCOc1cc(-c2nncn2C)ccc1Nc1ncc2cc(C)nc(NCC(C)(C)C)c2n1", "assay": "enzyme activity, inhibitor, FRET", "setting": "1 µM", "endpoint": "inhibition", "value": "< 15%"}
{"Compound": "Nc1ncnc2occ(-c3ccc(NC(=O)Nc4cc(C(F)(F)F)ccc4F)cc3)c12", "assay": "enzyme activity, inhibitor", "setting": "20 µM", "endpoint": "remaining activity", "value": "0.05%"}
{"Compound": "c1ccc(N2CCN(Cc3nc4ccccc4[nH]3)CC2)nc1", "assay": "cell-free assay, competition with immobilised ligand", "setting": "1 µM", "endpoint": "remaining binding", "value": "100%"}
{"Compound": "N#CCCc1ccc2c(c1)-c1[nH]c3ccc([N+](=O)[O-])cc3c1CC(=O)N2", "assay": "cell-free assay", "setting": "0.5 µM", "endpoint": "remaining signal", "value": "73.1%"}
{"Compound": "CCS(=O)(=O)c1cc2cc(C[C@](O)(CC(C)(C)c3ccc(F)cc3C(N)=O)C(F)(F)F)[nH]c2cn1", "assay": "cell-free assay, competition with immobilised ligand", "setting": "1 µM", "endpoint": "remaining binding", "value": "89%"}
{"Compound": "CCCOc1ccc(OC)c(F)c1C(=O)c1ccc(C(=O)N[C@@H]2CNC[C@H]2NC(=O)c2ccc3[nH]ncc3c2)cc1", "assay": "enzyme activity, inhibitor", "setting": "10 µM", "endpoint": "remaining activity", "value": "-3%"}
{"Compound": "CC(C)(C)c1nc(-c2cccc(NS(=O)(=O)c3c(F)cccc3F)c2F)c(-c2ccnc(N)n2)s1", "assay": "enzyme activity, inhibitor, radiometric", "setting": "1 µM", "endpoint": "remaining activity", "value": "88%"}
